Assay results taken from ChEMBL document CHEMBL3045605, “Synthesis and anticancer evaluation of novel 3,5-diaryl-thiazolo[4,5-d]pyrimidin-2-one derivatives” (2013).

How the values were obtained:
Type in all cases: functional
HCT-15 [1] = assay: Anticancer activity against Homo sapiens (human) HCT15 cells by SRB assay
Summary of the method: (§1)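 NCI 60-line panel, five tenfold dilutions from 10−4 to 10−8 M, growth read by sulforhodamine B staining against untreated controls. From the dose–response per line: GI50 (molar concentration giving half growth inhibition), TGI (molar concentration giving total growth inhibition, cytostatic) and LC50 (molar concentration killing 50% of initial cells, cytotoxic).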

K562 [2] = assay: Anticancer activity against Homo sapiens (human) K562 cells assessed as cell growth at 10 uM by SRB assay; settings: read-out: Activity
Summary of the method: (§2)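 NCI 60-cell human tumour panel (nine cancer types) screened at one concentration, 10−5 M. Cell growth estimated by sulforhodamine B protein staining and reported as percent growth of treated cells relative to untreated controls.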

MDA-MB-435 [3] = assay: Anticancer activity against Homo sapiens (human) MDA-MB-435 cells by SRB assay
Summary of the method: (§3)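 Five-dose NCI 60-cell-line panel testing at tenfold dilutions from 10−4 to 10−8 M, with growth read by sulforhodamine B protein staining. For each cell line: GI50 is the molar concentration giving half growth inhibition; TGI is total growth inhibition (cytostatic); LC50 is the molar concentration killing 50% of the initial cells (cytotoxic).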

UACC-257 [4] = assay: Anticancer activity against Homo sapiens (human) UACC257 cells assessed as cell growth at 10 uM by SRB assay; settings: read-out: Activity
Summary of the method: (§4)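 NCI 60-cell human tumour panel (leukemia, melanoma, lung, colon, CNS, breast, ovarian, prostate, renal lines) given a single 10−5 M dose. Growth is expressed as percent growth of treated cells relative to untreated controls, with cell growth/viability estimated by sulforhodamine B protein staining.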

OVCAR-4 [5] = assay: Anticancer activity against Homo sapiens (human) OVCAR4 cells assessed as cell growth at 10 uM by SRB assay; settings: read-out: Activity
Summary of the method: (§5)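 Single-dose screen in the NCI 60-human-tumour-cell-line panel (nine cancer types) at 10−5 M. Cell growth was estimated by sulforhodamine B protein staining and reported as percent growth of treated cells relative to untreated controls.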

HOP-62 [6] = assay: Anticancer activity against Homo sapiens (human) HOP62 cells by SRB assay; summary of the method: as §1
RXF 393 [7] = assay: Anticancer activity against Homo sapiens (human) RXF393 cells by SRB assay; summary of the method: as §3
RXF 393 [8] = assay: Anticancer activity against Homo sapiens (human) RXF393 cells assessed as cell growth at 10 uM by SRB assay; settings: read-out: Activity; summary of the method: as §5
A498 = assay: Anticancer activity against Homo sapiens (human) A498 cells assessed as cell growth at 10 uM by SRB assay; settings: read-out: Activity; summary of the method: as §2
OVCAR-4 [9] = assay: Anticancer activity against Homo sapiens (human) OVCAR4 cells by SRB assay; summary of the method: as §3
MOLT-4 [10] = assay: Anticancer activity against Homo sapiens (human) MOLT4 cells assessed as cell growth at 10 uM by SRB assay; settings: read-out: Activity; summary of the method: as §5
TK-10 = assay: Anticancer activity against Homo sapiens (human) TK10 cells by SRB assay
Summary of the method: (§6)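 NCI five-dose follow-up on the 60-line human tumour panel at tenfold dilutions from 10−4 to 10−8 M, with growth read by sulforhodamine B protein assay against untreated controls. For each cell line, GI50 (half growth inhibition), TGI (total growth inhibition) and LC50 (50% death of initial cells) are calculated as molar concentrations.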

[11] = Anticancer activity against Homo sapiens (human) RPMI8266 cells by SRB assay; summary of the method: as §3
[12] = Anticancer activity against Homo sapiens (human) NCI-322M cells assessed as cell growth at 10 uM by SRB assay; settings: read-out: Activity; summary of the method: as §5
UACC-257 [13] = assay: Anticancer activity against Homo sapiens (human) UACC257 cells by SRB assay; summary of the method: as §6
SN12C = assay: Anticancer activity against Homo sapiens (human) SN12C cells assessed as cell growth at 10 uM by SRB assay; settings: read-out: Activity; summary of the method: as §5
HOP-62 [14] = assay: Anticancer activity against Homo sapiens (human) HOP62 cells assessed as cell growth at 10 uM by SRB assay; settings: read-out: Activity; summary of the method: as §2
MDA-MB-435 [15] = assay: Anticancer activity against Homo sapiens (human) MDA-MB-435 cells assessed as cell growth at 10 uM by SRB assay; settings: read-out: Activity; summary of the method: as §5
Hs-578T = assay: Anticancer activity against Homo sapiens (human) Hs 578T cells by SRB assay; summary of the method: as §1
SW-620 = assay: Anticancer activity against Homo sapiens (human) SW620 cells assessed as cell growth at 10 uM by SRB assay; settings: read-out: Activity; summary of the method: as §4
PC-3 = assay: Anticancer activity against Homo sapiens (human) PC3 cells by SRB assay; summary of the method: as §3
SNB-19 = assay: Anticancer activity against Homo sapiens (human) SNB19 cells assessed as cell growth at 10 uM by SRB assay; settings: read-out: Activity; summary of the method: as §5
SF-268 = assay: Anticancer activity against Homo sapiens (human) SF268 cells assessed as cell growth at 10 uM by SRB assay; settings: read-out: Activity; summary of the method: as §5
SK-MEL-28 = assay: Anticancer activity against Homo sapiens (human) SK-MEL-28 cells by SRB assay; summary of the method: as §3
HCT-15 [16] = assay: Anticancer activity against Homo sapiens (human) HCT15 cells assessed as cell growth at 10 uM by SRB assay; settings: read-out: Activity; summary of the method: as §2
KM12 = assay: Anticancer activity against Homo sapiens (human) KM12 cells by SRB assay; summary of the method: as §1
NCI-H522 = assay: Anticancer activity against Homo sapiens (human) NCI-H522 cells assessed as cell growth at 10 uM by SRB assay; settings: read-out: Activity; summary of the method: as §5
CAKI-1 = assay: Anticancer activity against Homo sapiens (human) CAKI-1 cells by SRB assay; summary of the method: as §1
UACC-62 = assay: Anticancer activity against Homo sapiens (human) UACC62 cells by SRB assay; summary of the method: as §6
MOLT-4 [17] = assay: Anticancer activity against Homo sapiens (human) MOLT4 cells by SRB assay; summary of the method: as §3
SK-MEL-2 = assay: Anticancer activity against Homo sapiens (human) SK-MEL-2 cells assessed as cell growth at 10 uM by SRB assay; settings: read-out: Activity; summary of the method: as §5
T47D = assay: Anticancer activity against Homo sapiens (human) T47D cells by SRB assay; summary of the method: as §6
MDA-MB-468 = assay: Anticancer activity against Homo sapiens (human) MDA-MB-468 cells by SRB assay; summary of the method: as §3
UO-31 = assay: Anticancer activity against Homo sapiens (human) UO31 cells assessed as cell growth at 10 uM by SRB assay; settings: read-out: Activity; summary of the method: as §4
NCI/ADR-RES [18] = assay: Anticancer activity against Homo sapiens (human) NCI/ADR-RES cells by SRB assay; summary of the method: as §3
NCI/ADR-RES [19] = assay: Anticancer activity against Homo sapiens (human) NCI/ADR-RES cells assessed as cell growth at 10 uM by SRB assay; settings: read-out: Activity; summary of the method: as §5
BT-549 = assay: Anticancer activity against Homo sapiens (human) BT549 cells assessed as cell growth at 10 uM by SRB assay; settings: read-out: Activity; summary of the method: as §2
K562 [20] = assay: Anticancer activity against Homo sapiens (human) K562 cells by SRB assay; summary of the method: as §1
[21] = read-out: pLC50 (the source's name) (converted)

O=c1sc2c(Cl)nc(-c3ccccc3)nc2n1-c1ccccc1
GI50 (HCT-15 [1]): 4.68 µM
growth at 10 µM (K562 [2]): 19%
GI50 (MDA-MB-435 [3]): 4.9 µM
TGI (MDA-MB-435 [3]; read-out: pTGI (converted)): 45.7 µM
growth at 10 µM (UACC-257 [4]): 48%
growth at 10 µM (OVCAR-4 [5]): 31%
GI50 (HOP-62 [6]): 3.63 µM
CC50 (HOP-62 [6]; [21]): 72.4 µM
TGI (HOP-62 [6]; read-out: pTGI (converted)): 15.5 µM
GI50 (RXF 393 [7]): 2.4 µM
LC50 (RXF 393 [7]): 38 µM
TGI (RXF 393 [7]; read-out: pTGI (converted)): 8.91 µM
growth at 10 µM (RXF 393 [8]): -4%
growth at 10 µM (A498): 44%
GI50 (OVCAR-4 [9]): 5.01 µM
TGI (OVCAR-4 [9]; read-out: pTGI (converted)): 35.5 µM
growth at 10 µM (MOLT-4 [10]): 54%
GI50 (TK-10): 10.5 µM
GI50 [11]: 44.7 µM
growth at 10 µM [12]: 62%
GI50 (UACC-257 [13]): 8.91 µM
TGI (UACC-257 [13]; read-out: pTGI (converted)): 31.6 µM
growth at 10 µM (SN12C): 43%
growth at 10 µM (HOP-62 [14]): 15%
growth at 10 µM (MDA-MB-435 [15]): 26%
GI50 (Hs-578T): 3.31 µM
TGI (Hs-578T; read-out: pTGI (converted)): 18.6 µM
growth at 10 µM (SW-620): -4%
GI50 (PC-3): 3.31 µM
CC50 (PC-3; [21]): 81.3 µM
TGI (PC-3; read-out: pTGI (converted)): 14.5 µM
growth at 10 µM (SNB-19): 70%
growth at 10 µM (SF-268): 52%
GI50 (SK-MEL-28): 3.39 µM
LC50 (SK-MEL-28): 69.2 µM
TGI (SK-MEL-28; read-out: pTGI (converted)): 13.2 µM
growth at 10 µM (HCT-15 [16]): 28%
GI50 (KM12): 81.3 µM
growth at 10 µM (NCI-H522): -65%
GI50 (CAKI-1): 2.34 µM
LC50 (CAKI-1): 46.8 µM
TGI (CAKI-1; read-out: pTGI (converted)): 5.75 µM
GI50 (UACC-62): 20 µM
GI50 (MOLT-4 [17]): 12.9 µM
growth at 10 µM (SK-MEL-2): 48%
GI50 (T47D): 17 µM
GI50 (MDA-MB-468): 3.63 µM
growth at 10 µM (UO-31): -79%
GI50 (NCI/ADR-RES [18]): 21.4 µM
growth at 10 µM (NCI/ADR-RES [19]): 66%
growth at 10 µM (BT-549): 86%
GI50 (K562 [20]): 4.07 µM
